The results in this text go back to ChEMBL document CHEMBL4004863, “Design, synthesis, biological evaluation and X-ray structural studies of potent human dihydroorotate dehydrogenase inhibitors based on hydroxylated azole scaffolds” (Eur J Med Chem, 2017).

Broadly, the IC50 is the concentration that gives 50% inhibition. The term solubility denotes the concentration that dissolves in the medium under given conditions. Read a low solubility as a poorly soluble substance.

Converted amounts (≈) assume the structure as drawn. The source made the active and inactive calls. The calls are words filed in the database; no cut-off is given here.

For one data set, the system named is Jurkat. Briefly: Antiproliferative activity against human Jurkat T cells assessed as DNA content after 72 hrs by Hoechst 33258 dye based fluorometric method. The format is functional, cell-based.
Conditions: not given
Summed up: (§1)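 Jurkat T cells grown in X-VIVO 15 with 10% FBS and antibiotic-antimycotic at 37 °C, 5% CO2, passages 5–10, mycoplasma-free, STR-authenticated. IC50 came from nonlinear regression, mean ± SE of three experiments. Uridine, where added, was at 100 μM.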
With `Cc1c(C(=O)Nc2c(F)c(F)c(-c3ccccc3)c(F)c2F)c(O)nn1C`, the IC50 turned out to be 2.22 µM.

With `O=C(Nc1c(F)c(F)c(-c2cccc(OC(F)(F)F)c2)c(F)c1F)c1no[nH]c1=O`, the 50% inhibitory concentration (IC50) was determined as 68.3 µM.

Take `O=C(Nc1c(F)c(F)c(-c2cccc(OC(F)(F)F)c2)c(F)c1F)c1nsnc1O`: the half-inhibitory concentration (IC50) turned out to be 2.5 µM.

As to `Cn1nnc(O)c1C(=O)Nc1c(F)c(F)c(-c2ccccc2)c(F)c1F`, the IC50 was 5.82 µM.

On to `O=C(Nc1c(F)c(F)c(-c2ccccc2)c(F)c1F)c1nsnc1O`, for which the IC50 is 1.04 µM.

As for `O=C(Nc1c(F)c(F)c(-c2ccccc2)c(F)c1F)c1nn(CC2CC2)nc1O`, the IC50 was determined as 7.13 µM.

On to `Cc1c(-c2ccc(-c3ccccc3F)cc2)nc2ccc(F)cc2c1C(=O)O` [BREQUINAR], for which the IC50 turned out to be 0.93 µM.

For the compound `Cn1nc(O)c(C(=O)Nc2c(F)cc(-c3ccccc3)cc2F)n1`, the half-maximal inhibitory concentration (IC50) was determined as 13.3 µM.

On to `O=C(Nc1c(F)c(F)c(-c2ccccc2)c(F)c1F)c1c(O)nnn1CC1CC1`, for which the IC50 was 3.22 µM.

With `O=C(Nc1c(F)c(F)c(-c2ccccc2)c(F)c1F)c1no[nH]c1=O`, the IC50 is 59.7 µM.

As for `Cn1nc(O)c(C(=O)Nc2ccc(-c3ccccc3)cc2F)n1`, the IC50 was 35.7 µM.

The next data set concerns Jurkat. Briefly: Antiproliferative activity against human Jurkat T cells assessed as DNA content up to 100 uM after 72 hrs in presence of exogenous uridine by Hoechst 33258 dye based fluorometric method. The format is functional, cell-based.
Conditions: not given
In outline:
as §1
Regarding `Cc1c(C(=O)Nc2c(F)c(F)c(-c3ccccc3)c(F)c2F)c(O)nn1C`, the result was inactive.

Turning to `O=C(Nc1c(F)c(F)c(-c2ccccc2)c(F)c1F)c1nsnc1O`, the result was inactive.

With `Cc1c(-c2ccc(-c3ccccc3F)cc2)nc2ccc(F)cc2c1C(=O)O` [BREQUINAR], the result was inactive.

A further data set has as its system Jurkat. Briefly: Antiproliferative activity against human Jurkat T cells assessed as DNA content up to 200 uM after 72 hrs in presence of exogenous uridine by Hoechst 33258 dye based fluorometric method. The format is functional, cell-based.
Conditions: not given
In outline: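 Jurkat T cells grown in X-VIVO 15 with 10% FBS and antibiotic-antimycotic at 37 °C, 5% CO2, passages 5–10, mycoplasma-free, STR-authenticated. 5×10^3 cells were exposed to 0.001–200 μM compound or DMSO vehicle for 72 h, lysed in 0.02% SDS/SSC, and stained with Hoechst 33258 (ex 355/em 460 nm). IC50 came from nonlinear regression, mean ± SE of three experiments. Uridine, where added, was at 100 μM.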
On to `C/C(O)=C(\C#N)C(=O)Nc1ccc(C(F)(F)F)cc1` [TERIFLUNOMIDE], for which the result was inactive.

The next data set deals with PBMC. Briefly: Immunosuppressive activity against human PBMC assessed as inhibition of PHA-stimulated cell proliferation preincubated for 2 hrs followed by PHA stimulation for 72 hrs by BrdU incorporation assay. The format is functional, cell-based.
Conditions: not given
(Dividing cells build labelled thymidine or BrdU into new DNA.)
For `Cc1c(C(=O)Nc2c(F)c(F)c(-c3ccccc3)c(F)c2F)c(O)nn1C`, the IC50 stood at 10.7 µM.

Consider `O=C(Nc1c(F)c(F)c(-c2ccccc2)c(F)c1F)c1nsnc1O`, for which the IC50 turned out to be 6.2 µM.

With `Cc1c(-c2ccc(-c3ccccc3F)cc2)nc2ccc(F)cc2c1C(=O)O` [BREQUINAR], the IC50 stood at 4.3 µM.

With `C/C(O)=C(\C#N)C(=O)Nc1ccc(C(F)(F)F)cc1` [TERIFLUNOMIDE], the IC50 is 54.3 µM.

System in another data set: not listed separately
In words: Solubility in pH 7.4 PBS buffer at 1 mg after 24 hrs by HPLC-UV method. The format is physicochemical.
Conditions: not given
`Cc1c(C(=O)Nc2c(F)c(F)c(-c3ccccc3)c(F)c2F)c(O)nn1C` gave a solubility at 24 h of less than 0.1 µM.

`Cn1nnc(O)c1C(=O)Nc1c(F)c(F)c(-c2ccccc2)c(F)c1F` registered a solubility at 24 h of 48 µM (≈ 17.6 µg/mL).

In the case of `O=C(Nc1c(F)c(F)c(-c2ccccc2)c(F)c1F)c1nsnc1O`, the solubility at 24 h amounted to 1690 µM (≈ 626 µg/mL).

The compound `Cc1c(-c2ccc(-c3ccccc3F)cc2)nc2ccc(F)cc2c1C(=O)O` [BREQUINAR] yielded a solubility at 24 h of 359 µM (≈ 135 µg/mL).

System in another data set: not listed separately
In words: Stability in human Jurkat cells assessed as parent compound remaining at 100 uM after 72 hrs by HPLC-UV method. Conditions: read-out: Stability. The format is ADME, cell-based.
`Cc1c(C(=O)Nc2c(F)c(F)c(-c3ccccc3)c(F)c2F)c(O)nn1C`: the remaining at 72 h, 100 µM turned out to be 94%.

Consider `Cn1nnc(O)c1C(=O)Nc1c(F)c(F)c(-c2ccccc2)c(F)c1F`, for which the remaining at 72 h, 100 µM was determined as 99%.

With `O=C(Nc1c(F)c(F)c(-c2ccccc2)c(F)c1F)c1nsnc1O`, the remaining at 72 h, 100 µM worked out at 80%.

`Cc1c(-c2ccc(-c3ccccc3F)cc2)nc2ccc(F)cc2c1C(=O)O` [BREQUINAR]: the remaining at 72 h, 100 µM amounted to 98%.

As to `C/C(O)=C(\C#N)C(=O)Nc1ccc(C(F)(F)F)cc1` [TERIFLUNOMIDE], the remaining at 72 h, 100 µM is 101%.

System in a further data set: not listed separately
Briefly: Solubility in pH 7.4 PBS buffer with 1% DMSO at 1 mg after 24 hrs by HPLC-UV method. The format is physicochemical.
Conditions: not given
On to `Cc1c(C(=O)Nc2c(F)c(F)c(-c3ccccc3)c(F)c2F)c(O)nn1C`, for which the concentration in solution (solubility at 24 h) came to 7 µM (≈ 2.66 µg/mL).

System in another data set: not listed separately
Briefly: Solubility in human Jurkat cell growing medium with 1% DMSO at 1 mg after 24 hrs by HPLC-UV method. The format is physicochemical.
Conditions: not given
In turn, `Cc1c(C(=O)Nc2c(F)c(F)c(-c3ccccc3)c(F)c2F)c(O)nn1C` yielded a solubility at 24 h of more than 100 µM.

System in a further data set: not listed separately
In words: Selectivity index, ratio of compound concentration required to induce up to 30% cell death in human Jurkat T cells to IC50 for antiproliferative activity against human Jurkat T cells. The format is functional.
Conditions: not given
Summed up:
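Ratio of two Jurkat T-cell readouts, both after 72 h compound or DMSO exposure of 5×10^3 cells/well. The numerator is the concentration causing ≥30% cytotoxicity by CellTox green (0.001–100 μM). Cells were grown in X-VIVO 15 with 10% FBS; three independent experiments.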
As for `Cc1c(C(=O)Nc2c(F)c(F)c(-c3ccccc3)c(F)c2F)c(O)nn1C`, the “Selectivity Index” value is reported as 70.

Consider `O=C(Nc1c(F)c(F)c(-c2ccccc2)c(F)c1F)c1nsnc1O`, for which the “Selectivity Index” value came out at 70.

The subject of a further data set is Jurkat. In words: Cytotoxicity against human Jurkat T cells assessed as compound concentration required to induce up to 30% cell death after 72 hrs by CellTox green assay.
Conditions: not given
`Cc1c(C(=O)Nc2c(F)c(F)c(-c3ccccc3)c(F)c2F)c(O)nn1C`: the Activity was determined as 82 µM.

For the compound `O=C(Nc1c(F)c(F)c(-c2cccc(OC(F)(F)F)c2)c(F)c1F)c1no[nH]c1=O`, the Activity is more than 100 µM.

Consider `O=C(Nc1c(F)c(F)c(-c2cccc(OC(F)(F)F)c2)c(F)c1F)c1nsnc1O`, for which the Activity came out at 5.2 µM.

Regarding `Cn1nnc(O)c1C(=O)Nc1c(F)c(F)c(-c2ccccc2)c(F)c1F`, the Activity worked out at 8.3 µM.

Turning to `O=C(Nc1c(F)c(F)c(-c2ccccc2)c(F)c1F)c1nsnc1O`, the Activity was found to be 78 µM.

For `O=C(Nc1c(F)c(F)c(-c2ccccc2)c(F)c1F)c1nn(CC2CC2)nc1O`, the Activity was 11 µM.

Turning to `Cc1c(-c2ccc(-c3ccccc3F)cc2)nc2ccc(F)cc2c1C(=O)O` [BREQUINAR], the Activity was determined as 45 µM.

Consider `C/C(O)=C(\C#N)C(=O)Nc1ccc(C(F)(F)F)cc1` [TERIFLUNOMIDE], for which the Activity worked out at 53 µM.

In the case of `Cn1nc(O)c(C(=O)Nc2c(F)cc(-c3ccccc3)cc2F)n1`, the Activity was found to be 49.3 µM.

Regarding `O=C(Nc1c(F)c(F)c(-c2ccccc2)c(F)c1F)c1c(O)nnn1CC1CC1`, the Activity amounted to 6 µM.

Consider `O=C(Nc1c(F)c(F)c(-c2ccccc2)c(F)c1F)c1no[nH]c1=O`, for which the Activity is more than 100 µM.

With `Cn1nc(O)c(C(=O)Nc2ccc(-c3ccccc3)cc2F)n1`, the Activity came out at 56.8 µM.
